Screening data (PubChem)
Most compounds without a hit are left out; they make up all but 1.7% or so of the library.
MT1-MMP act inh: inhibitors of human MT1-MMP activation; P50281; HT1080 RFP-PRO-GFP cells, GFP/RFP ratio fluorescence, overnight; percent of plate control window, DMSO zero; GFP/RFP ratio change, % at 20 µM; 0.061% of 360,000 active; AID 651647;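 active means GFP/RFP ratio change of at least 30% with cell ATP level not reduced by more than half and red fluorescence within 50% of control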
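Assay system: HT1080 cells carrying an RFP-PRO-GFP reporter | Dosing: Single dose of 20 µM compound, 1% DMSO final | Incubation: Cells overnight before dosing, compound overnight, 37 °C, 5% CO2 | Evaluation: GFP/RFP fluorescence ratio | Control set: DMSO and RFP-L50D-GFP cell wells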
MLLE-PAM2 inh: blocks PAM2 peptide binding to the PABP1 MLLE domain. AID 588489. P11940. inhibition, % at 20 µM. 0.36% of 360,000 active. GST-MLLE / FITC-PAM2 fluorescence polarization; in the data active means inhibition above about 35%, passing the limit was not always enough
PABP polyA inh: PABP-poly(A) binding inhibition. P11940. PABP-poly(A) RNA binding, fluorescence polarization. inhibition, % at 35 µM. 1% of 290,000 active. AID 2014;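 further: calls also rest on retests at 20 µM and on dose response follow-up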
SKN-1 block: inhibitors of C. elegans SKN-1. inhibition, % at 21.8 µM. C. elegans VP596 Pgst-4::GFP/RFP ratio, acrylamide-induced, 24 h. 0.49% of 360,000 active;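 active means interference check ratio from 0.5 to 1.5 plus GFP to RFP signal ratio inhibition reaching or exceeding a fixed threshold, cut at about 30% in these data, passing the limit was not always enough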
eIF4H inh: inhibitors of RNA binding by human eIF4H; eIF4H fluorescence polarization binding assay; inhibition, % at 35 µM; Q15056; AID 2012; 0.94% of 290,000 active;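 further: calls also rest on retests at 20 µM and on dose response follow-up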
MT1-MMP act val: validation of inhibitors of human MT1-MMP activation | shares compounds with MT1-MMP act inh | HT1080 RFP-PRO-GFP cells, GFP and RFP fluorescence ratio, overnight | inhibition, % at 20 µM | 10% of 200 active | AID 652235;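 active means inhibition of at least 50% in the primary cell screen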
Of the large screens only hits and unclear results are named; the others gave an inactive call (follow-up assays come after a bar, where shown). Unless noted, how the calls were made is not given here.

COc1ccc2[nH]c(C)c(CCNCc3cc(OC)c(OC)c(OC)c3)c2c1	PABP polyA inh 2.2, eIF4H inh 94
C[C@@H]1CN([C@H](C)CO)C(=O)CCCn2nncc2CO[C@H]1CN(C)C(=O)Oc1ccccc1	none (no result: PABP polyA inh, eIF4H inh)
Cc1cc(/C=C2\C(=O)NC(=O)N(c3ccccc3F)C2=O)c(C)n1-c1cc(C(=O)O)cc(C(=O)O)c1	PABP polyA inh 47
Cc1ccc2c(c1)C1C[N+](C)(CC(=O)c3ccc(Cl)cc3Cl)CCC1N2C(=O)c1ccc(F)cc1 (stereo unspecified)	none (no result: PABP polyA inh, eIF4H inh)
O=S1(=O)CCN(CCc2c[nH]c3ccccc23)CC1	PABP polyA inh 60, eIF4H inh active
C[C@]1(O)CCC2C3CC[C@H]4C[C@@H](OC(=O)[C@@H](N)CCCCN)CC[C@]4(C)C3CC[C@@]21C (stereo partly specified)	none (no result: PABP polyA inh, eIF4H inh)
Cc1ccc(N2C(=O)NC(=O)/C(=C\c3cnc(-c4ccccc4)nc3)C2=O)cc1	eIF4H inh 58
CC/C(=N\Nc1cccc2ccccc12)c1c(O)[nH]c(=O)[nH]c1=O	eIF4H inh 54
Cc1cc(C)cc(N2C(=O)NC(=O)/C(=C\c3cc(C)n(C)c3C)C2=O)c1	PABP polyA inh inconclusive, eIF4H inh inconclusive
CN1C(=O)C(=Cc2cc([N+](=O)[O-])ccc2N2CCCCC2)C(=O)N(C)C1=O	none
CNC(=O)CSP(=S)(OC)OC	MLLE-PAM2 inh 40 (no result: PABP polyA inh, eIF4H inh)
CC/C(=N\Nc1ccccc1)c1c(O)[nH]c(=O)[nH]c1=O	none
Cc1cc(/C=C2\C(=O)NC(=O)N(c3ccc(F)cc3)C2=O)c(C)n1-c1cccc(C(=O)O)c1	PABP polyA inh 31
CCc1nc2ccccc2c(=O)n1-c1ccccc1OC	none
CN(C)CP(=O)(Nc1ccccc1)N(C)C (stereo unspecified)	none
COc1ccc(C2C3C=CC(C3)C2C(=O)O)cc1 (stereo unspecified)	none (no result: PABP polyA inh, eIF4H inh)
Cc1cc(/C=C2\C(=O)NC(=O)N(c3ccc(Cl)cc3)C2=O)c(C)n1C	none
Cc1cc(/C=C2\C(=O)NC(=O)N(C)C2=O)c(C)n1-c1ccc2c(c1)OCO2	none
O=C1NC2C(O)C(O)C(O)C(O)C2c2cc3c(c(O)c21)OCO3 (stereo unspecified)	none (no result: PABP polyA inh, eIF4H inh)
CCOC(=O)CNC(=O)CSP(=S)(OCC)OCC	none (no result: MT1-MMP act inh)
CC(C)(C)C(=O)c1cn(CC(=O)NCc2ccco2)c2ccccc12	PABP polyA inh 58
COc1ccc2[nH]c(C)c(CCNCc3cc(OC)c4c(c3)OCO4)c2c1	none (no result: PABP polyA inh, eIF4H inh)
CN1C(=O)C(=Cc2sc(=O)n(-c3ccccc3)c2N2CCCCC2)C(=O)N(C)C1=O	PABP polyA inh inconclusive, SKN-1 block 38, eIF4H inh inconclusive
CCOP(=O)(OCC)C1(C(=O)O)CCCC1	none
N#CC12CC(=O)N1Cc1cnnn1-c1ccccc12 (stereo unspecified)	none (no result: PABP polyA inh, eIF4H inh)
O=C1C=C(N2CC2)c2ccccc2C1=O	SKN-1 block 37 (no result: PABP polyA inh, eIF4H inh)
CCc1c(C)nc(N)nc1N1N=C1SC(C(C)=O)C(C)=O	none
COc1ccc(/C=N/N=C(/N)N[N+](=O)[O-])c(OC)c1	none
O=C1NC2C(=CC(O)C(O)C2O)c2cc3c(cc21)OCO3 (stereo unspecified)	SKN-1 block 40 (no result: PABP polyA inh, eIF4H inh)
CCCCC(=O)N/N=C/c1c(O)n(Cc2ccco2)c(=O)[nH]c1=O	PABP polyA inh 20
O=[N+]([O-])c1ccc(C(c2ccc([N+](=O)[O-])cc2)c2ccc([N+](=O)[O-])cc2)cc1	none (no result: PABP polyA inh, eIF4H inh)
O=C(N/N=C/c1c(O)n(Cc2ccco2)c(=O)[nH]c1=O)c1ccccc1O	eIF4H inh 53
O=c1[nH]c(=O)n(Cc2ccco2)c(O)c1C=NCc1ccco1	none
Cc1cc(C=C2C(=O)NC(=S)NC2=O)c(C)n1-c1ccc2c(c1)OCO2	PABP polyA inh 8.9
O=C(Cn1cc(C(=O)c2ccccc2F)c2ccccc21)NCc1ccco1	none
C=CCN1C(=O)/C(=C/c2cc(C)n(-c3ccccn3)c2C)C(=O)NC1=S	PABP polyA inh active, eIF4H inh inconclusive
CN(C)P(=O)(CCl)Nc1ccccc1 (stereo unspecified)	PABP polyA inh 18, eIF4H inh 96
C=C(C)[C@@]12OC3(c4ccccc4)O[C@@H]1C1[C@@H]4O[C@]4(CO)[C@@H](O)[C@]4(O)C(=O)C(C)=C[C@H]4[C@@]1(O3)[C@H](C)[C@H]2OC(=O)/C=C/C=C/c1ccccc1 (stereo partly specified)	SKN-1 block 70 (no result: PABP polyA inh, eIF4H inh)
Cc1ccc(/C=C2/C(=O)NC(=O)N(C)C2=O)cc1	PABP polyA inh active, eIF4H inh inconclusive
COc1cccc(OCc2cc(C(=O)N3C[C@H]4C[C@@H](C3)c3cccc(=O)n3C4)no2)c1	none
N/C(=N\N=C/c1ccc(-c2ccc(O)c(C(=O)O)c2)o1)N[N+](=O)[O-]	PABP polyA inh 60, eIF4H inh 103
Cc1cc(/C=C2/C(=O)NC(=O)N(Cc3ccco3)C2=O)c(C)n1-c1ccccc1O	none
O=C1NC2C(=CC(O)C(O)C2O)c2cc3c(c(O)c21)OCO3 (stereo unspecified)	SKN-1 block 55 (no result: PABP polyA inh, eIF4H inh)
Cc1cc2c(C(C)C)c(O)c(O)c(C=O)c2c(O)c1-c1c(C)cc2c(C(C)C)c(O)c(O)c(C=O)c2c1O	PABP polyA inh active
COc1ccccc1NC(=O)c1cn(CCC#N)nc1-c1ccc(F)cc1	none
CN1CCN(c2nc3ccccn3c(=O)c2C=C2C(=O)N(C)C(=O)N(C)C2=O)CC1	PABP polyA inh 120, eIF4H inh inconclusive
Cc1cc(/C=C2/C(=O)NC(=O)N(C)C2=O)c(C)n1-c1ccccc1	PABP polyA inh 65
CCN1C[C@]2(CO)CC[C@H](OC)[C@@]34C2[C@H](OC)[C@@](O)(C13)[C@@]1(O)C[C@H](OC)[C@H]2C[C@@H]4[C@@H]1[C@H]2OC	none
CCc1ccccc1N1C(=O)NC(=O)/C(=C\c2cc(C)n(C)c2C)C1=O	PABP polyA inh inconclusive, eIF4H inh 66
Cn1cnc([N+](=O)[O-])c1Sc1ccc([N+](=O)[O-])cc1	MLLE-PAM2 inh 47
Cc1cc(C)[n+](CCCC[n+]2c(C)cc(C)cc2C)c(C)c1	none (no result: PABP polyA inh, eIF4H inh)
Cc1cc(/C=C2\C(=O)NC(=O)N(c3ccccc3)C2=O)c(C)n1-c1ccc(C(=O)O)c(Cl)c1	PABP polyA inh 31
COC(=O)C1=C(c2cc3ccccc3s2)C[C@@H]2CC[C@H]1N2C	none (no result: PABP polyA inh, eIF4H inh)
CC(=O)Nc1ccc(N=Cc2c(O)n(Cc3ccco3)c(=O)[nH]c2=O)cc1	none
Cc1cccc(N2C(=O)NC(=O)/C(=C\c3cc(C)n(-c4sc5c(c4C#N)CCCC5)c3C)C2=O)c1C	none
O=c1[nH]c(=S)n(C2CC2)c(O)c1/C=N/Nc1ccccc1	MT1-MMP act inh 61 | MT1-MMP act val inactive
